The source of these data is ChEMBL document CHEMBL3739331, “Synthesis and Bioactivities of Kanamycin B-Derived Cationic Amphiphiles” (J Med Chem, 2015).

The subject of one series is Aspergillus nidulans. The series can be described thus: Antifungal activity against Aspergillus nidulans ATCC 38163 after 48 hrs by microbroth dilution method. The class given is functional. To be noted: ATCC 38163, 48 h. The essentials:
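Filamentous fungus MIC by broth microdilution, run in duplicate. All compounds are read as MIC-0 (complete inhibition).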
In general terms: In broth dilution the organism is exposed to a series of concentrations in liquid medium.

Series [1] deals with Mycobacterium tuberculosis. The series can be described thus: Activity of Mycobacterium tuberculosis Eis assessed as compound acetylation activity by Ellman's method. For orientation: DTNB colorimetry detects thiols as they appear.
The subject of a further series is Bacillus subtilis. In words: Antibacterial activity against Bacillus subtilis 168 by microdilution method. The class given is functional. To be noted: subsp. subtilis str. 168. The essentials:
(§1)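 Broth microdilution MIC against the named bacterial strain, reported in μg/mL; each determination run at least in duplicate.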

The test system of series [2] is Staphylococcus aureus. The series can be described thus: Antibacterial activity against Staphylococcus aureus ATCC 29213 by microdilution method. It counts as functional. The essentials: as §1
Series [3] is described as follows: Activity of AAC(3)-4 (unknown origin) assessed as compound acetylation activity by Ellman's method.
Another series relates to Enterobacter cloacae. In words: Antibacterial activity against Enterobacter cloacae ATCC 13047 by microdilution method. It counts as functional. A digest of the protocol: as §1
Series [4] relates to Candida albicans. In words: Antifungal activity against azole-resistant Candida albicans ATCC 64124 after 48 hrs by microbroth dilution method. The class given is functional. The following applies: ATCC 64124, 48 h. The essentials:
(§2)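 Yeast MIC by broth microdilution, run in duplicate. The aminoglycoside compounds are read as MIC-0 (complete inhibition). Azoles are read as MIC-2 (50% inhibition).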

Series [5] concerns Candida albicans. In words: Antifungal activity against azole-resistant Candida albicans MYA-1237 after 48 hrs by microbroth dilution method. The class given is functional. The following applies: MYA-1237, 48 h. The essentials: as §2
In the next series the test system is Escherichia coli. In words: Antibacterial activity against Escherichia coli MC1061 by microdilution method. The class given is functional. A digest of the protocol:
(§3)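 Broth microdilution MIC, in μg/mL, against a panel of Gram-positive and Gram-negative strains. Run at least in duplicate.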

A further series has as its system A549. The series can be described thus: Cytotoxicity against human A549 cells after 24 hrs by resazurin assay. The class given is cell-based. The following applies: human, a549, 24 h. A general note: Alamar Blue is a resazurin reagent that responds to reducing activity.
Series [6] has as its system Mycolicibacterium smegmatis. The series can be described thus: Antibacterial activity against Mycobacterium smegmatis MC2 155 by microdilution method. It counts as functional. To be noted: str. MC2 155. The essentials: as §3
The next series concerns Salmonella enterica. In words: Antibacterial activity against Salmonella enterica ATCC 14028 by microdilution method. The class given is functional. A digest of the protocol:
as §1

In series [7] the test system is Candida albicans. The series can be described thus: Antifungal activity against azole-susceptible Candida albicans ATCC MYA-2310 after 48 hrs by microbroth dilution method. The following applies: ATCC MYA-2310, 48 h. The class given is functional. A digest of the protocol:
as §2

In series [8] the test system is Candida albicans. The series can be described thus: Antifungal activity against azole-resistant Candida albicans ATCC 10231 after 48 hrs by microbroth dilution method. It counts as functional. The following applies: ATCC 10231, 48 h. A digest of the protocol: as §2
In series [9] the test system is Candida albicans. The series can be described thus: Antifungal activity against azole-resistant Candida albicans ATCC 90819 after 48 hrs by microbroth dilution method. It counts as functional. The following applies: ATCC 90819, 48 h. The essentials:
as §2

Series [10] concerns Candida albicans. The series can be described thus: Antifungal activity against azole-susceptible Candida albicans ATCC MYA-2876 after 48 hrs by microbroth dilution method. It counts as functional. The following applies: ATCC MYA-2876, 48 h. The essentials:
as §2

For the next series, the system named is Listeria monocytogenes. In words: Antibacterial activity against Listeria monocytogenes ATCC 19115 by microdilution method. It counts as functional. A digest of the protocol: as §1
Series [11] is described as follows: Activity of AAC(6')-1e/APH(2'')-1a (unknown origin) assessed as compound acetylation activity by Ellman's method.
For another series, the system named is Serratia marcescens. The series can be described thus: Activity of Serratia marcescens AAC(6')-2d assessed as compound acetylation activity by Ellman's method.
In series [12] the test system is Staphylococcus epidermidis. In words: Antibacterial activity against Staphylococcus epidermidis ATCC 12228 by microdilution method. It counts as functional. The essentials: as §1
Series [13] in a line: Cytotoxicity against human BEAS2B cells after 24 hrs by resazurin assay. It counts as cell-based, BEAS-2B. The following applies: human, beas-2b.
Series [14] relates to Staphylococcus aureus. In words: Antibacterial activity against Staphylococcus aureus NRS385 (USA 300) by microdilution method. The class given is functional. The essentials: as §3
A further series deals with Acinetobacter baumannii. The series can be described thus: Antibacterial activity against Acinetobacter baumannii ATCC 19606 by microdilution method. The class given is functional. A digest of the protocol:
as §1

The subject of series [15] is Bacillus subtilis subsp. subtilis str. 168. The series can be described thus: Activity of Bacillus subtilis 168 APH(2'')-1a assessed as compound phosphorylation activity by Ellman's method.
Another series concerns Klebsiella pneumoniae. In words: Antibacterial activity against Klebsiella pneumoniae ATCC 27736 by microdilution method. The class given is functional. The essentials: as §1
Series [16] has as its system Mycobacterium tuberculosis. In words: Activity of Mycobacterium tuberculosis AAC(2')-1c assessed as compound acetylation activity by Ellman's method.
A short description of series [17]: Hemolytic activity against mouse RBC at 100 to 500 ug/ml after 60 mins. The class given is ADME, cell-based. The following applies: erythrocyte, 1 h.
Series [18] has as its system Candida albicans. The series can be described thus: Antifungal activity against azole-resistant Candida albicans MYA-1003 after 48 hrs by microbroth dilution method. The class given is functional. The following applies: MYA-1003, 48 h. A digest of the protocol: as §2

Values after ≈ are worked out from the molar mass of the structure shown. Active and inactive are the calls of the source. The rule behind the calls is not given here.

By MIC is commonly meant the lowest concentration found to suppress growth. For the molecule `CCCCCCCCCCCCSC[C@H]1O[C@H](O[C@@H]2[C@@H](O)[C@H](O[C@H]3O[C@H](CN)[C@@H](O)C[C@H]3N)[C@@H](N)C[C@H]2N)[C@H](O)[C@@H](N)[C@@H]1O`, the MIC in the series on Aspergillus nidulans was 7.8 µg/mL (≈ 12 µM).
Same read-out and setting: with `CCCCCCCCCCCCCCSC[C@H]1O[C@H](O[C@@H]2[C@@H](O)[C@H](O[C@H]3O[C@H](CN)[C@@H](O)C[C@H]3N)[C@@H](N)C[C@H]2N)[C@H](O)[C@@H](N)[C@@H]1O` the figure was 7.8 µg/mL (≈ 11.5 µM); with `CCCCCCCCSC[C@H]1O[C@H](O[C@@H]2[C@@H](O)[C@H](O[C@H]3O[C@H](CN)[C@@H](O)C[C@H]3N)[C@@H](N)C[C@H]2N)[C@H](O)[C@@H](N)[C@@H]1O`, 125 µg/mL (≈ 210 µM).
The same measure, in the same setting: to `CCCCCCCCCCSC[C@H]1O[C@H](O[C@@H]2[C@@H](O)[C@H](O[C@H]3O[C@H](CN)[C@@H](O)C[C@H]3N)[C@@H](N)C[C@H]2N)[C@H](O)[C@@H](N)[C@@H]1O` belongs 62.5 µg/mL (≈ 100 µM).
As for `CCCCCCCCCCSC[C@@H]1O[C@@H](O[C@@H]2[C@@H](O)[C@H](O[C@@H]3O[C@@H](CN)[C@H](O)[C@@H](O)[C@@H]3N)[C@@H](N)C[C@H]2N)[C@@H](O)[C@H](N)[C@H]1O` (stereo in doubt), the result (in series [1]; in series [3]; in series [11]; in the series on Serratia marcescens; in series [15]; in [16]) was inactive. Also, the minimal inhibitory concentration (MIC) is 128 µg/mL (≈ 200 µM) against Bacillus subtilis; 16 µg/mL (≈ 25 µM) with Staphylococcus aureus [2]; over 128 µg/mL with Enterobacter cloacae; 125 µg/mL (≈ 195 µM) in the series on Candida albicans [4]; 125 µg/mL (≈ 195 µM) with Candida albicans [5]; over 128 µg/mL in the series on Escherichia coli. Besides, the MIC in [6] was 8 µg/mL (≈ 12.5 µM); with Salmonella enterica, over 128 µg/mL; in the series with Candida albicans [7], 62.5 µg/mL (≈ 97.7 µM); with Candida albicans [8] it was 125 µg/mL (≈ 195 µM); against Candida albicans [9], 125 µg/mL (≈ 195 µM); in the series on Aspergillus nidulans, at most 1.95 µg/mL. The MIC was 125 µg/mL (≈ 195 µM) against Candida albicans [10]; 2 µg/mL (≈ 3.13 µM) against Listeria monocytogenes; over 128 µg/mL in [12]; 32 µg/mL (≈ 50 µM) in the series with Staphylococcus aureus [14]; over 128 µg/mL in the series with Acinetobacter baumannii; over 128 µg/mL with Klebsiella pneumoniae. The lowest concentration to inhibit growth in the series on Candida albicans [18] (MIC) was 125 µg/mL (≈ 195 µM). Also, the Activity entry (with A549; in series [13]; in series [17]) was “Non-toxic” throughout.
